MrgX1 PAM = human MrgX1 positive allosteric modulation, primary screen. AID 588675. MrgX1-HEK293, Fluo-4 calcium flux, FDSS; hits give high values. 310,000 tested, 0.63% active. B-score at 10 µM;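 active = plate-corrected calcium response at least 3 library SD above typical, normal starting fluorescence, not activating the receptor alone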;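 note: compound read alongside a low EC10 to EC30 dose of BAM8-22 agonist; peak minus trough fluorescence over baseline measured at the second addition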
Target sequence (Q96LB2 whole entry, looked up): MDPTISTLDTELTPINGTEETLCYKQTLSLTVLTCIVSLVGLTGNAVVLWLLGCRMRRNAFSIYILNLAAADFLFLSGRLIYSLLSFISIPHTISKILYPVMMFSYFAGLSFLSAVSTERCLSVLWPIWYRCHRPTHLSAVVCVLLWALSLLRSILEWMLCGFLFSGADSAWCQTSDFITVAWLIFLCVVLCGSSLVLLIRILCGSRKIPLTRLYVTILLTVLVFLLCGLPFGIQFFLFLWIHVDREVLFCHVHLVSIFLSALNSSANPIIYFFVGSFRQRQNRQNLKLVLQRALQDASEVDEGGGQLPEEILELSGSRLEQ
MrgX1 ag = human MrgX1 receptor agonism, primary screen | B-score at 10 µM | MrgX1-HEK293 cells, Fluo-4 calcium fluorescence, agonist mode; hits give high values | Q96LB2 | 310,000 tested, 0.44% active;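 active = calcium response B-score plate-corrected fluorescence ratio at least 3 library SD, with starting fluorescence B-score inside 5 SD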
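Test system: Stable human MrgX1 HEK293 cell line | Schedule: Overnight plating before 1 h dye loading | Read-out basis: Baseline-normalised fluorescence change ratio, B-scored | Detection: Kinetic calcium dye fluorescence, Fluo-4 NW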
MrgX1 antagonist = human MrgX1 receptor antagonism, primary screen. MRGX1-HEK293 calcium flux, Fluo-4, BAM8-22 antagonism; hits give low values. B-score at 10 µM. 310,000 tested, 1.3% active;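 active = calcium-response B-score plate-corrected more than 3 library SD below zero, starting fluorescence within 5 deviations, no agonist response on first addition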;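 note: peak minus trough fluorescence over baseline after final BAM8-22 challenge near maximal dose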
RGS4 act = RGS4 potentiation or activation; HEK293 M3R/inducible RGS4, carbachol calcium flux Fluo4; hits give low values; B-score at 10 µM; 310,000 tested, 0.92% active;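 active = B-score of the integrated calcium signal more than 4 SD below the library mean, with starting fluorescence not abnormally high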;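 note: negative B-score means reduced calcium response which marks RGS4 activation or potentiation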
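System – HEK293 FlpIn-TREx cells, stable M3R, doxycycline-inducible RGS4 · Reagent – ECmax carbachol challenge · Times – compound preincubation 20 min at room temperature before agonist · Technique – Fluo4 fluorescence kinetic imaging of calcium · Measure – B score of integrated Fluo4 ratio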
RGS4 inh = human RGS4 inhibition | P49798 | HEK293 M3R/RGS4 inducible, Fluo-4 calcium flux; hits give high values; triggered by carbachol at its EC20 | B-score at 10 µM | 310,000 tested, 0.45% active | AID 463165;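 active = B-score, a plate-corrected calcium signal, over three deviations above library mean, with baseline fluorescence within five deviations of library mean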;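 note: RGS4 expression induced by doxycycline in cells with stable M3 receptor; B-score is computed from the integrated fluorescence ratio over baseline after carbachol; higher B-score means a larger calcium signal and so more RGS4 inhibition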
Target sequence (P49798 whole entry, looked up): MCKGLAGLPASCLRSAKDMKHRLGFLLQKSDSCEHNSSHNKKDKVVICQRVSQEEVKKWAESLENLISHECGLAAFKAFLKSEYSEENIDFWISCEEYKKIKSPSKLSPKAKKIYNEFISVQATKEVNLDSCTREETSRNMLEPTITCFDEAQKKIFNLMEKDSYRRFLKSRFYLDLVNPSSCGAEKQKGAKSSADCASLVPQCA
MrgX1 antag conf = human MrgX1 receptor antagonism, re-confirmation screen. shares compounds with MrgX1 antagonist. MrgX1-HEK293, BAM8-22 calcium flux, Fluo-4; hits give low values. remaining BAM8-22 calcium response % of control (hits give low values), % at 10 µM. 2,300 tested, 19% active. AID 602420;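 active = remaining agonist calcium response no higher than 100% minus 3 SD of agonist-only control wells, with starting fluorescence near control levels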;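 note: agonist BAM8-22 given at a near maximal EC90 to ECmax level; peak minus minimum fluorescence divided by baseline after agonist addition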
HEK293 Ca flux = MrgX1 antagonist counter-screen hit in parental HEK293 cells; shares compounds with MrgX1 antagonist; Fluo-4 calcium fluorescence, FDSS; fluorescence ratio F(max-min)/F0 at 10 µM; 4,000 tested, 2% active; AID 624111;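 active = duplicate-averaged calcium fluorescence ratio at least three times the standard deviation of buffer wells, a nonspecific response in parental cells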
HEK293 Ca counter = counter-screen for MrgX1 allosteric activators: effect in parental HEK293 cells; shares compounds with MrgX1 antagonist; parental HEK293 calcium flux, Fluo-4 fluorescence ratio; hits give high values; fluorescence ratio F(max-min)/F0 at 10 µM; 4,000 tested, 0.4% active;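 active = calcium fluorescence ratio, averaged over duplicates, at least 3 SD of the buffer-well ratio, meaning a nonspecific response in receptor-free cells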;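 note: untransfected parental HEK293 lacking MrgX1 used as counterscreen for MrgX1 allosteric activators; fluorescence change taken during the second addition on a kinetic imager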
HEK293 Ca cntr2 = counter-screen for MrgX1 activators: effect in parental HEK293 cells | 4,000 tested, 8.7% active | Fluo-4 calcium fluorescence (FDSS); hits give high values | fluorescence ratio F(max-min)/F0 at 10 µM | shares compounds with MrgX1 antagonist | AID 624115;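 active = calcium fluorescence ratio at least three times the spread of buffer wells, meaning a non-specific response in parental cells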
Each line names hits and unclear results; the compound was inactive in the other large screens (follow-up assays come after a bar, where shown). Hits are enriched below; roughly 3.5% of the tested compounds scored in any of these assays.

CCC(=O)NC(NC(=S)Nc1c(C)n(C)n(-c2ccccc2)c1=O)C(Cl)(Cl)Cl (stereo not drawn)	none
Cc1oc(-c2ccccc2Cl)nc1CS(=O)CC(=O)NC1CC1 (stereo not drawn)	none
COc1ccc(/C=C/C(=O)OCC(=O)NCCNC(=O)COC(=O)/C=C/c2ccc(OC)cc2)cc1	none
COc1c(C)cccc1C(=O)Nc1ccc(N2CCOCC2)c(Cl)c1	none
CC(=O)Nc1ccc(S(=O)(=O)/N=C2/NC(=O)/C(=C\c3ccco3)S2)cc1	none
COCCN(CCOC)S(=O)(=O)c1ccc(Cl)nc1	none
O=C(Nc1cc(S(=O)(=O)N2CCOCC2)ccc1N1CCOCC1)c1cnccn1	MrgX1 antagonist -4.82 | MrgX1 antag conf inactive | HEK293 Ca flux inactive | HEK293 Ca counter inactive | HEK293 Ca cntr2 inactive
COc1ccccc1N1CCN(C(=O)C2CCCO2)CC1 (stereo not drawn)	MrgX1 antagonist -8.2 | MrgX1 antag conf inactive | HEK293 Ca flux inactive | HEK293 Ca counter inactive | HEK293 Ca cntr2 inactive
CCc1ccc(OC(C)C(=O)Nc2ccccc2C(=O)N2CCOCC2)cc1 (stereo not drawn)	none
S=C(Nc1cccc(Cl)c1)NC1CC2CCCC(C1)N2C1CCCC1 (stereo not drawn)	none
O=C(OCCN1CCOCC1)c1ccc(Cl)cc1Cl	none
COc1ccc([N+](=O)[O-])cc1NC(=O)CSc1nccc(C)n1	none
CCC(=O)N1CCc2cc(Br)cc(S(=O)(=O)CC(=O)OC)c21	MrgX1 antagonist -5.91 | MrgX1 antag conf inactive | HEK293 Ca flux inactive | HEK293 Ca counter inactive | HEK293 Ca cntr2 inactive
O=C(CCSc1ccccc1)NC(=O)COC(=O)C1CCCCC1	MrgX1 antagonist -4.59 | MrgX1 antag conf inactive | HEK293 Ca flux inactive | HEK293 Ca counter inactive | HEK293 Ca cntr2 inactive
N#Cc1c(C(F)(F)F)cc(-c2ccco2)nc1SCc1ccccn1	MrgX1 antagonist -4.65 | MrgX1 antag conf inactive | HEK293 Ca flux inactive | HEK293 Ca counter inactive | HEK293 Ca cntr2 inactive
Oc1c(Br)cc(Cl)cc1C=Nc1ccccc1Br	none
CS(=O)(=O)N(CCc1ccccc1)CC(=O)NCC1CCCO1 (stereo not drawn)	MrgX1 antagonist -6.73 | MrgX1 antag conf inactive | HEK293 Ca flux inactive | HEK293 Ca counter inactive | HEK293 Ca cntr2 inactive
CC(=O)c1ccc(NC(=O)C(C)NCc2ccccc2Cl)cc1 (stereo not drawn)	MrgX1 antagonist -6.2 | MrgX1 antag conf inactive | HEK293 Ca flux inactive | HEK293 Ca counter inactive | HEK293 Ca cntr2 inactive
Cc1nc(-c2ccccc2)nc2sc(C(=O)c3ccc(F)cc3)c(N)c12	MrgX1 antagonist -4.62 | MrgX1 antag conf 77.8% | HEK293 Ca flux inactive | HEK293 Ca counter inactive | HEK293 Ca cntr2 inactive
CCN1C(=O)[C@@H]2[C@@H](c3ccc(-c4ccc(F)cc4)c(OC)c3)N3CCCC[C@@]3(C(=O)OC)[C@@H]2C1=O	none (no result: RGS4 act, RGS4 inh)
COc1ccccc1N1CCSC1C(N)=O (stereo not drawn)	MrgX1 antagonist -7.15 | MrgX1 antag conf inactive | HEK293 Ca flux inactive | HEK293 Ca counter inactive | HEK293 Ca cntr2 inactive
CCOc1cc(-c2c(C#N)c(N)nc3c2CCCC3C)ccc1O (stereo not drawn)	MrgX1 antagonist -4.74 | MrgX1 antag conf inactive | HEK293 Ca flux inactive | HEK293 Ca counter inactive | HEK293 Ca cntr2 inactive
COc1ccc(Cl)cc1NC(=O)C1COc2ccccc2O1 (stereo not drawn)	none
CC1(C)CC(=O)C=C(NCCO)C1	MrgX1 antagonist -4.7 | MrgX1 antag conf inactive | HEK293 Ca flux inactive | HEK293 Ca counter inactive | HEK293 Ca cntr2 inactive
CCc1cccc(NC(=O)C2CC2c2ccccc2)c1 (stereo not drawn)	none
CCn1c(SCC(=O)Nc2ccc(C(C)=O)cc2)nc2nc3c(cc2c1=O)CCCC3	MrgX1 antagonist -5.8 | MrgX1 antag conf inactive | HEK293 Ca flux inactive | HEK293 Ca counter inactive | HEK293 Ca cntr2 inactive
Cc1ccc(-n2ccnc(SCC(=O)NCCc3ccccc3)c2=O)cc1F	MrgX1 antagonist -4.62 | MrgX1 antag conf inactive | HEK293 Ca flux inactive | HEK293 Ca counter inactive | HEK293 Ca cntr2 inactive

Source: PubChem (Johns Hopkins Ion Channel Center)
